Test results: ChEMBL document CHEMBL1687886, “N-cyclic bay-substituted perylene G-quadruplex ligands have selective antiproliferative effects on cancer cells and induce telomere damage” (J Med Chem, 2011)

Legend:
Format in all cases: nucleic-acid assay
Nucleic Acid [1] = assay: Binding affinity to human 21-TT G-quadruplex DNA structure assessed as first step association constant by electrospray ionization mass spectrometry
How it was run: (§1)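 ESI-MS in 150 mM ammonium acetate; DNA 5 μM final (per duplex or quadruplex unit); ligand at drug/DNA ratios 0.5 to 4. Methanol (15%) added just before injection, after binding equilibrium. K1 and K2 for 1:1 and 2:1 complexes, and % bound DNA, taken from relative peak intensities assuming equal response factors. At least three repeats.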

Nucleic Acid [2] = assay: Binding affinity to human 21-TT G-quadruplex DNA structure assessed as second step association constant by electrospray ionization mass spectrometry; how it was run: as §1
Nucleic Acid [3] = assay: Binding affinity to human DK66 duplex DNA structure assessed as first step association constant by electrospray ionization mass spectrometry; how it was run: as §1
Nucleic Acid [4] = assay: Stabilization of 21-mer human F21T G4-telomeric quadruplex assessed as change in melting temperature at 1 uM by FRET assay
Nucleic Acid [5] = assay: Stabilization of human duplex DNA T-loop assessed as change in melting temperature at 1 uM by FRET assay
Nucleic Acid [6] = assay: Binding affinity to human 21-TT G-quadruplex DNA structure assessed as bound DNA at 5:5 DNA to drug ratio by electrospray ionization mass spectrometry; how it was run: as §1
Nucleic Acid [7] = assay: Binding affinity to human 21-TT G-quadruplex DNA structure assessed as bound DNA at 5:10 DNA to drug ratio by electrospray ionization mass spectrometry; how it was run: as §1
Nucleic Acid [8] = assay: Binding affinity to human DK66 duplex DNA structure assessed as bound DNA at 5:20 DNA to drug ratio by electrospray ionization mass spectrometry; how it was run: as §1

Row | log Ks (Nucleic Acid [1]) | log Ks (Nucleic Acid [2]) | log Ks (Nucleic Acid [3]) | ΔTm (Nucleic Acid [4]) [°C] | ΔTm (Nucleic Acid [5]) [°C] | Activity (Nucleic Acid [6]) [%] | Activity (Nucleic Acid [7]) [%] | Activity (Nucleic Acid [8]) [%] | Structure (SMILES)
1 | 4.6 | 4.8 | 3.7 | 12.9 | -0.4 | 13 | 37 | 9 | CNCCOCCN1C(=O)c2ccc3c4c(N5CCCCC5)cc5c6c(ccc(c7c(N8CCCCC8)cc(c2c37)C1=O)c64)C(=O)N(CCOCCNC)C5=O
2 | 4.8 | 4.8 | 3.8 | 13.1 | 0.1 | 20 | 30 | 11 | O=C1c2ccc3c4c(N5CCCCC5)cc5c6c(cc(N7CCCCC7)c(c7ccc(c2c37)C(=O)N1CCOCCN1CCCCC1)c64)C(=O)N(CCOCCN1CCCCC1)C5=O
3 | 3.9 |  | 3.8 | 5.2 | -0.1 |  |  | 10 | CN1CCN(CCOCCN2C(=O)c3ccc4c5c(N6CCCCC6)cc6c7c(ccc(c8c(N9CCCCC9)cc(c3c48)C2=O)c75)C(=O)N(CCOCCN2CCN(C)CC2)C6=O)CC1
4 | 4.6 | 4.9 | 4 | 16.6 | 0.9 | 22.5 | 30 | 16 | CN(C)CCOCCN1C(=O)c2ccc3c4c(N5CCCCC5)cc5c6c(ccc(c7c(N8CCCCC8)cc(c2c37)C1=O)c64)C(=O)N(CCOCCN(C)C)C5=O
